In ChEMBL document CHEMBL3758148, “4-Phenylpyridin-2-one Derivatives: A Novel Class of Positive Allosteric Modulator of the M1 Muscarinic Acetylcholine Receptor” (J Med Chem, 2016):
Calls of active or inactive are those of the source. The calls are words filed in the database; no cut-off is given here.

How the values were obtained:
[1] = molecular target: Muscarinic acetylcholine receptor M3 (Homo sapiens) (UniProt P20309); test: Displacement of [3H]NMS from human muscarinic M3 receptor expressed in CHO Flp-In cells up to 10 uM after 1 hr by microbeta liquid scintillation counting-based radioligand binding assay; format: cell-based
Method in brief: (§1)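 Whole Flp-In CHO cells expressing hM2, hM3, hM4 or hM5 were incubated with [3H]NMS, ACh and modulator up to 10 μM in HEPES-buffered saline pH 7.4, 1 h at 37 °C. Bound radioactivity was counted by scintillation after two ice-cold saline washes.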

[2] = molecular target: T1, Muscarinic acetylcholine receptor M4 (Homo sapiens) (UniProt P08173); test: Displacement of [3H]NMS from human muscarinic M4 receptor expressed in CHO Flp-In cells up to 10 uM after 1 hr by microbeta liquid scintillation counting-based radioligand binding assay; format: cell-based; method in brief: as §1
T1 sequence (whole entry): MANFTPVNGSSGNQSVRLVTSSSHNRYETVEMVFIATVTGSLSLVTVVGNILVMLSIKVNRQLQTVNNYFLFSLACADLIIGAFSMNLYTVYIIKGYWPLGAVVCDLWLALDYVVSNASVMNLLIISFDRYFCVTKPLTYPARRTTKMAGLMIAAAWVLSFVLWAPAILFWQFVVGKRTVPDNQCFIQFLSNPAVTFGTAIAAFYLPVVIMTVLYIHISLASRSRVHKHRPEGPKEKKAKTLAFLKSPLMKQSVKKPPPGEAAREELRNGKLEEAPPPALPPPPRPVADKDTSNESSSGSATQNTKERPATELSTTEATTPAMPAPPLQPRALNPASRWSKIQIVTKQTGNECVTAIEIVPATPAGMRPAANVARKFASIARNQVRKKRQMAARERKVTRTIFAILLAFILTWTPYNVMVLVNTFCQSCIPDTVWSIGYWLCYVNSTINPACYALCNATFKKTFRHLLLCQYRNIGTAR

[3] = molecular target: T2, Muscarinic acetylcholine receptor M2 (Homo sapiens) (UniProt P08172); test: Displacement of [3H]NMS from human muscarinic M2 receptor expressed in CHO Flp-In cells up to 10 uM after 1 hr by microbeta liquid scintillation counting-based radioligand binding assay; format: cell-based; method in brief: as §1
T2 sequence (whole entry): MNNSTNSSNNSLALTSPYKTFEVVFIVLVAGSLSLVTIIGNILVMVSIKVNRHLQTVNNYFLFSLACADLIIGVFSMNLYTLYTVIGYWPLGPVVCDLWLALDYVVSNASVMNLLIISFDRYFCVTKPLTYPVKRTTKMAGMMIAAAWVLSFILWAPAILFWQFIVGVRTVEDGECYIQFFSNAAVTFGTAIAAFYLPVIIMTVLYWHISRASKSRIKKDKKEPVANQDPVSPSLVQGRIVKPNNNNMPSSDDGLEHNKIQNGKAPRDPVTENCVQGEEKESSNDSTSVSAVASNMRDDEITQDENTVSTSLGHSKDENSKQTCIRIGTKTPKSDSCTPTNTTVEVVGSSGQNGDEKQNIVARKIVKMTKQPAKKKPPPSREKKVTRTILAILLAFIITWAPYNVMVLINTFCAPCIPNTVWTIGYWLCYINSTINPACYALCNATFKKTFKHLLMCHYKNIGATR

[4] = molecular target: T3, Muscarinic acetylcholine receptor M1 (Homo sapiens) (UniProt P11229); test: Positive allosteric modulation of human muscarinic M1 receptor expressed in CHO Flp-In cells assessed as functional cooperativity with acetylcholine measured as IP1 accumulation after 1 hr by HTRF method; format: cell-based
T3 sequence (whole entry): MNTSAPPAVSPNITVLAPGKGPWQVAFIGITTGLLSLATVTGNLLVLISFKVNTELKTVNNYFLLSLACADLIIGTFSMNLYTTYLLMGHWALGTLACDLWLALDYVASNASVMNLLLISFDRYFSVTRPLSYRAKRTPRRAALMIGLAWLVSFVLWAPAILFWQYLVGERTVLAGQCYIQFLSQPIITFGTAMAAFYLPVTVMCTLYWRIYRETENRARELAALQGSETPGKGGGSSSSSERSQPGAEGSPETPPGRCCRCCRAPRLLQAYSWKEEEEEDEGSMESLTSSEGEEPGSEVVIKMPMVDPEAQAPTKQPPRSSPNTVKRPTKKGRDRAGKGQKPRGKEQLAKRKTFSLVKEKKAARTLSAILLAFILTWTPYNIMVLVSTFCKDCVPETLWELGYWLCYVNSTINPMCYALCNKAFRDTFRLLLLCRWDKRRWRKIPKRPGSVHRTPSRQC
Method in brief: (§2)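 Suspended Flp-In CHO cells stably expressing hM1, stimulated at 10⁶ cells/ml in HEPES buffer with 50 mM LiCl, pH 7.4, using increasing ACh with or without increasing modulator, 1 h at 37 °C, 5% CO2. IP1 read by HTRF (665/590 nm ratio). Curves fitted globally to the operational model of allosterism, with KB fixed from binding. Mean ± SEM, ≥3 experiments in duplicate.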

[5] = molecular target: T4, Muscarinic acetylcholine receptor M5 (Homo sapiens) (UniProt P08912); test: Displacement of [3H]NMS from human muscarinic M5 receptor expressed in CHO Flp-In cells up to 10 uM after 1 hr by microbeta liquid scintillation counting-based radioligand binding assay; format: cell-based; method in brief: as §1
T4 sequence (whole entry): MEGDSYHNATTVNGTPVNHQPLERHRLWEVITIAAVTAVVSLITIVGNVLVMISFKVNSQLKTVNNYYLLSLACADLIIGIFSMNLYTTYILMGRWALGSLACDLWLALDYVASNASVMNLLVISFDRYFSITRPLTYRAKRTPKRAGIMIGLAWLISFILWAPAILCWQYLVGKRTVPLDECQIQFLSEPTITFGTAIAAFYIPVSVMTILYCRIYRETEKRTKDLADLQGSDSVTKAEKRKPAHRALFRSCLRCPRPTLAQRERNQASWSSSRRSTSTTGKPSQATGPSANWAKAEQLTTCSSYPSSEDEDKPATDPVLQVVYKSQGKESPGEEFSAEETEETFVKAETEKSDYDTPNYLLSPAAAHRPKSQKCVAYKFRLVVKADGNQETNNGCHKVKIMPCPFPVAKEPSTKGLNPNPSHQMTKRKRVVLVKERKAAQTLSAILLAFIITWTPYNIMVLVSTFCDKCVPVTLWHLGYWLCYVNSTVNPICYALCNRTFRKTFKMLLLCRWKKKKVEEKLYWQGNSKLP

[6] = molecular target: T3, Muscarinic acetylcholine receptor M1 (Homo sapiens); test: Allosteric agonist activity at human muscarinic M1 receptor expressed in CHO Flp-In cells assessed as intrinsic activity measured as IP1 accumulation after 1 hr by HTRF method; format: functional, cell-based; method in brief: as §2
[7] = molecular target: T3, Muscarinic acetylcholine receptor M1 (Homo sapiens); test: Displacement of [3H]NMS from human muscarinic M1 receptor expressed in CHO Flp-In cells after 1 hr by microbeta liquid scintillation counting-based radioligand binding assay; format: cell-based
Method in brief: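 Intact adherent Flp-In CHO cells expressing hM1 (10⁴ cells/well), incubated with 0.2 nM [3H]NMS, varying ACh and modulator in HEPES-buffered saline pH 7.4 for 1 h at 37 °C. Washed with ice-cold 0.9% NaCl, then scintillation counted. Fitted to an allosteric ternary complex model with [3H]NMS KA 0.2 nM. Mean ± SEM, ≥3 experiments in duplicate.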

Chain of Muscarinic acetylcholine receptor M3 (Homo sapiens) (P20309 whole entry, looked up): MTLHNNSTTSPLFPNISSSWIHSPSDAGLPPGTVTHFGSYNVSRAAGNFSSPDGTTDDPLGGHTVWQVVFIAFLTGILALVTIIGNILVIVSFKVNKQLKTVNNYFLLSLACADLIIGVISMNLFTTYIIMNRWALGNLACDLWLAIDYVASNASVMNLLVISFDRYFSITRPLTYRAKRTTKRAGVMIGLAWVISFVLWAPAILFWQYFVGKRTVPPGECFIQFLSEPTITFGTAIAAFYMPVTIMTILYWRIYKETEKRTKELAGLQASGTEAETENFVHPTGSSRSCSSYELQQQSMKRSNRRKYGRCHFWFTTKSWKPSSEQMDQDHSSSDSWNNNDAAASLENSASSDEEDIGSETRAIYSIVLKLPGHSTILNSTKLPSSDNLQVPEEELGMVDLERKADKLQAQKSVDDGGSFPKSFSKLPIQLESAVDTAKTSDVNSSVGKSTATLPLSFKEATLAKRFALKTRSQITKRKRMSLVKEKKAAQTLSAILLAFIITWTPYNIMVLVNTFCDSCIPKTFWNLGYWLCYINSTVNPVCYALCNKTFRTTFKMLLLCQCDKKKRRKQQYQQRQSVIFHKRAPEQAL

Activity [1] | Activity [2] | Activity [3] | log(activity) [4] | Activity [5] | Intrinsic activity [6] | log(IA) [6] | Kb [7] | pKb [7] | Compound
inactive | inactive | inactive | 1.84 | inactive | 0.22 | -0.6 |  |  | COc1ccc(Cn2cc(C(=O)O)c(=O)c3ccccc32)cc1
inactive | inactive | inactive | 2.3 | inactive | 0.21 | -0.68 | 43 µM | 4.37 | Cn1cc(-c2ccc(COc3ccccc3-c3ccn([C@H]4CCCC[C@@H]4O)c(=O)c3)cc2)cn1 (racemic)
